Bounds are passed on as bounds.

Series [1] deals with LoVo cells. Kind of series: Hoechst 33258 staining, morphological analysis of cell death mode. It counts as cell-based, human. Particulars: 48 h with IC50. An outline of the steps: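 LoVo cells were seeded at 5 × 10⁴ per well on tissue-culture slides, grown 24 h and washed twice with PBS. They were then treated with test compound, stained 5 min with 10 μg mL⁻¹ Hoechst 33258 in PBS, and examined for nuclear morphology by confocal microscopy at 40× and 10×.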

Another series relates to U-1285 cells. Briefly: MTT cytotoxicity, 72 h, U-1285 small cell lung cancer cells. Particulars: read-out: IC50 (μM) ± S.D., U-1285, MTT test. It counts as cell-based, human. In short, it runs like this: (§1)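 Cells were kept in log phase at 37 °C, 5% CO₂, in RPMI-1640 with 10% fetal calf serum, penicillin/streptomycin and 2 mM L-glutamine. […] MTT read-out after 72 h exposure, absorbance 570 nm versus untreated wells. IC50 from 4-parameter logistic model; means of at least three independent experiments.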
For orientation: Tetrazolium dyes change colour on reduction, which living cells bring about.

For the next series, the target named is LoVo spheroids. Briefly: 3D spheroid culture, acid phosphatase. It counts as cell-based, human. The following applies: read-out: IC50 (μM) ± S.D., LoVo spheroids; 3D spheroids, 72 h, APH assay. In short, it runs like this: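 LoVo spheroids formed from 2.5 × 10³ cells per well in round-bottom non-treated wells, in phenol red free F-12 HAMs medium with 10% fetal calf serum plus 20% methyl cellulose stock solution. Test compound added from DMSO stock (final DMSO 0.5%) at increasing concentrations for 72 h. Viability by modified acid phosphatase assay at 405 nm. IC50 from 4-parameter logistic fit; means of at least three independent experiments.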

The test system of the next series is B-CPAP cells. Briefly: MTT cytotoxicity, 72 h, B-CPAP thyroid cancer cells. The class given is cell-based, human. Particulars: read-out: IC50 (μM) ± S.D., B-CPAP, MTT test. An outline of the steps:
as §1

The subject of series [2] is LoVo cells. Kind of series: MTT cytotoxicity, 72 h, LoVo colon cancer cells. Particulars: read-out: IC50 (μM) ± S.D., LoVo, MTT test, 2D monolayer. The class given is cell-based, human. An outline of the steps:
as §1

In a further series the test system is PSN-1 cells. Kind of series: MTT cytotoxicity, 72 h, PSN-1 pancreatic cancer cells. The class given is cell-based, human. Particulars: read-out: IC50 (μM) ± S.D., PSN-1, MTT test. In short, it runs like this: as §1
A further series has as its system MCF-7 cells. Briefly: MTT cytotoxicity, 72 h, MCF-7 breast cancer cells. Particulars: read-out: IC50 (μM) ± S.D., MCF-7, MTT test. It counts as cell-based, human. In short, it runs like this: as §1
Series [3] concerns human cancer cell line panel. Kind of series: MTT cytotoxicity across the in-house human cancer cell line panel. The class given is cell-based. The following applies: MTT test, 72 h. In short, it runs like this:
as §1

In a further series the test system is LoVo OXP cells. Kind of series: MTT cytotoxicity, 72 h, oxaliplatin-resistant LoVo OXP colon cancer cells. It counts as cell-based, human. An outline of the steps:
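Oxaliplatin-resistant LoVo OXP subline obtained by growing LoVo cells in increasing oxaliplatin concentrations, with 17 months of resistant-clone selection. Paired with parental LoVo cells in RPMI-1640 with 10% fetal calf serum and 2 mM L-glutamine. 72 h MTT exposure with test compound in DMSO (final 0.5%), absorbance 570 nm. IC50 fitted by 4-parameter logistic model from at least three independent experiments.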

Series [4] addresses protein disulfide isomerase (PDI) (Homo sapiens, UniProt P07237). Briefly: Cell-free PDI inhibition. It counts as biochemical.
The test system of the next series is HEK-293 cells. Kind of series: MTT cytotoxicity, 72 h, non-tumor HEK-293 embryonic kidney cells. The class given is cell-based, human.

Sequence of protein disulfide isomerase (PDI) (P07237 18-508): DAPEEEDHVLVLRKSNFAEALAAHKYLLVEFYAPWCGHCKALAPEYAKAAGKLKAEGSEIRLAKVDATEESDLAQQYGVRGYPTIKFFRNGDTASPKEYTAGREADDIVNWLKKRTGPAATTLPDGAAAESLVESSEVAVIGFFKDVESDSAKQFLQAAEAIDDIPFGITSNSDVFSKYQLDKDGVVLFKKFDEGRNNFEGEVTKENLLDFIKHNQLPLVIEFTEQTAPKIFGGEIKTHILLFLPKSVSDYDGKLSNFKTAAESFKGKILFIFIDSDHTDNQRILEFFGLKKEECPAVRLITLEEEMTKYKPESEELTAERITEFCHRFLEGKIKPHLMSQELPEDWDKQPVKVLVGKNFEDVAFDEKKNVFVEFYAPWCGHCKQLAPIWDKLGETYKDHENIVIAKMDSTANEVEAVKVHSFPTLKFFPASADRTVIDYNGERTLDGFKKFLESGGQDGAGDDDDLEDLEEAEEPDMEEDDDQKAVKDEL

As usually defined, the IC50 is the concentration at which inhibition is half-maximal. `N.N.[Cl][Pt][Cl]` [Cisplatin, cisplatin, reference compound]: in the series with LoVo cells [1], the “morphological changes (cell death mode)” value is “classical morphological features of apoptosis induction”. The concentration for half-maximal inhibition (IC50) in the series on U-1285 cells was 2.1 ± 0.8 µM; on LoVo spheroids it was 60.6 ± 6.3 µM; in the series on B-CPAP cells it was 18.5 ± 4.1 µM; with LoVo cells [2], 7.6 ± 1.5 µM; in the series on PSN-1 cells it was 12.1 ± 2.8 µM; in the series on MCF-7 cells, 13.9 ± 1.3 µM.
Consider `Cc1cc(C)n(C(C(=O)OC(C)C)n2nc(C)cc2C)n1` [L^2OiPr, [HC(3,5-Me2pz)2COO^iPr]], for which, in [3], the “cytotoxic effect against all tested cancer cell lines” value was “completely ineffective”. Besides, the IC50 in the series on U-1285 cells, with B-CPAP cells, with LoVo cells [2], in the series on PSN-1 cells and in the series on MCF-7 cells was above 50 µM throughout.
For `CC(C)OC(=O)C(n1cccn1)n1cccn1` [L^OiPr, [HC(pz)2COO^iPr]], the “cytotoxic effect against all tested cancer cell lines” value in series [3] is given as “completely ineffective”. Moreover, the half-inhibitory concentration (IC50) with U-1285 cells, in the series with B-CPAP cells, with LoVo cells [2], in the series on PSN-1 cells and in the series with MCF-7 cells was above 50 µM throughout.
For `O=C1[O][Pt]2([NH][C@@H]3CCCC[C@H]3[NH]2)[O]C1=O` [Oxaliplatin, oxaliplatin, reference compound], the “R.F. = IC50 (resistant subline)/IC50 (wild-type cells)” value in the series with LoVo OXP cells was determined as 13. For the same molecule, the IC50 in the series with LoVo cells [2] was determined as 1.1 ± 0.6 µM.
As for `C1N2CN3CN1CP(C2)C3.Cc1cc(C)n(C(C(=O)OC(C)C)n2nc(C)cc2C)n1.F[P-](F)(F)(F)(F)F.[Cu+]` [compound 4, [Cu(L^2OiPr)(PTA)]PF6], in the series with LoVo OXP cells, the “R.F. = IC50 (resistant subline)/IC50 (wild-type cells)” value stood at 1.9. In addition, the “morphological changes (cell death mode)” value with LoVo cells [1] is reported as “no classical hallmarks of apoptosis”. For the same molecule, the “fold more effective than complex 2 (average IC50)” value in series [3] stood at 2 fold. Moreover, the IC50 was 12.3 µM in [3] (read-out: average IC50 across the human cancer cell lines); 13.7 µM in series [4] (read-out: IC50 for PDI inhibition, cell-free, Proteostat kit); above 50 µM in the series with HEK-293 cells (read-out: IC50 (μM) ± S.D., HEK-293, MTT test, 72 h, non-tumor cells); 11.9 ± 1.9 µM with U-1285 cells; 144 ± 7.8 µM on LoVo spheroids; 14.3 ± 0.9 µM with B-CPAP cells. Further, the half-inhibitory concentration (IC50) came to 7.8 ± 1.5 µM in the series with LoVo cells [2], 18.2 ± 0.8 µM in the series on PSN-1 cells and 14 ± 1.7 µM in the series with MCF-7 cells. In addition, the “reduction of PDI catalytic activity” value in series [4] (highest tested dose (50 μM)) was “about 80%”. Further, the “S.I. = average IC50 normal cells/average IC50 for the malignant cells” value in the series on HEK-293 cells (HEK-293 vs malignant cells) was above 4.0.

For the origin of these results see article PMC11605304 (RSC Medicinal Chemistry, 2024).
